Screening data deposited in PubChem by several laboratories.
Only a selection was taken, and hits are over-represented in it overall.
XBP1 UPR activ: activators of adaptive arm of unfolded protein response (XBP1); activation, % at 20 µM; hit rate 0.33% among 330,000; AID 463104; CHO-XBP1 luciferase reporter, IRE1-XBP1 UPR activation, luminescence; percent of tunicamycin response, DMSO as zero;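 active = versus positive control, 20 µM dose yields 30% or more activation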;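 also: 100% = tunicamycin at 10 µg/mL and 0% = DMSO only wells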
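Material: IRE1-XBP1 luciferase reporter CHO line / Quantity: one thousand reporter cells per well / Buffer or medium: F12 with 10% serum / Compound: 20 µM single concentration, DMSO 1% / Times: 6 h treatment, 37 °C / Detection: Steady-Glo luciferase glow luminescence, 10 min after reagent addition / Benchmarks: tunicamycin high, DMSO low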
CHOP UPR activ: apoptotic UPR (CHOP) activation | activation, % at 10 µM | CHO-CHOP luciferase reporter, luminescence; percent of tunicamycin response over DMSO baseline | hit rate 0.34% among 330,000;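 active = at 10 µM dose, activation of 40% or more, normalized to positive control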;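 also: 100% = tunicamycin at 10 µg/mL and 0% = DMSO alone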
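Test system: CHO-CHOP cells, stable luciferase reporter of PERK-eIF2a-CHOP signalling | Quantity: 500 CHO-CHOP cells per well | Buffer or medium: F12 plus 10% serum | Compound dosing: 10 µM single point, 0.5% DMSO | Schedule: 6 h compound treatment, 37 °C | Signal: Luciferase luminescence | Control set: Tunicamycin high control, DMSO low control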
CHOP inh: inhibitors of CHOP induction in ER stress response. CHO-K1 CHOP-promoter luciferase, tunicamycin-induced, 15-18 h. inhibition, % at 10 µM. AID 2732. hit rate 3.8% among 220,000;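 active = compounds that reduced the stress-induced luciferase reporter signal by more than about 70% of percent inhibition, limit read from the data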;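 also: 0% = tunicamycin plus vehicle and 100% = wells without tunicamycin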
A1 inh: inhibitors of the anti-apoptotic protein A1, read as caspase activation | hit rate 0.066% among 330,000 | MEF A1-2A-BIM cells, Caspase-Glo 3/7 luminescence, 3 h; percent of clofoctol response, vehicle zero | caspase activation, % (test concentration not listed);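 active = over half of replicate activation scores above 10%, or exactly half above 10 with the replicate mean above 10; inconclusive = replicate mean below 10 yet half the replicates above 10; inactive = over half of replicates below 10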
XBP1 UPR conf: adaptive UPR (XBP1) activation, confirmed; shares compounds with XBP1 UPR activ; CHO-XBP1 IRE1-XBP1 luciferase reporter, luminescence; activation, % at 20 µM; hit rate 63% among 1,000;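 active = reporter signal at least 30% of the positive control's activation in two or more of four replicate wells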;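 also: plate controls were DMSO negative control for no effect and tunicamycin 10 µg/mL positive control for full effect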
Numbers without * were called inactive; ? = inconclusive; · = not tested or not shown.

SMILES	XBP1 UPR activ	CHOP UPR activ	CHOP inh	A1 inh	XBP1 UPR conf
O=c1[nH]c(=O)n(Cc2ccco2)c2c1C(C(F)(F)F)(C(F)(F)F)N=C(CCC1CCCCC1)N2	43*	10	41	0	6
O=c1[nH]c(CSc2nc3ccccc3s2)nc2ccccc12	7	3	-13	-1	·
O=C(CSCc1ccc(Cl)cc1)Nc1ccc(-c2nnc(-c3ccccc3)o2)cc1	107*	28	67	-3	72*
O=C(Nc1ccccc1C(=O)Nc1ccc(Cl)cc1)c1cccnc1	-2	2	·	2	·
COc1ccc2c(c1)NC(c1cc(Cl)cc(Cl)c1O)c1cccn1-2 (stereo not given)	49*	6	30	·	57*
Cn1ncc(N=Cc2c(O)ccc3ccccc23)c1C(=O)Nc1cccc(Cl)c1	99*	17	76*	0	80*
NC(=O)c1ccsc1NC(=O)COC(=O)c1cccnc1Cl	7	4	·	-3	·
Nc1nc(Nc2cccc(C(F)(F)F)c2)nc(C(F)(F)F)n1	34*	1	-5	0	49*
CCOc1ccc(CCN2C(=O)C(=O)N([C@H](CCCN(C)Cc3ccccc3)CNCc3ccccc3)C[C@@H]2C(C)C)cc1	1	2	3	·	·
CCCCN(CC)S(=O)(=O)c1ccc(C(=O)N(CCCN(C)C)c2nc3cc(C)cc(C)c3s2)cc1	45*	4	87*	0	36*
CC1=CC(C)(C)N2C(=O)C(=O)c3cc(OC(=O)c4ccco4)cc1c32	41*	1	-2	1	57*
O=C(CC1C[C@H](C(=O)N2CCCCC2)[C@@]2(CCc3ccccc3)c3[nH]c4ccccc4c3CCN2C1=O)NCCC1=CCCCC1 (stereo not given in full)	126*	40	·	3	93*
CN(C)c1ccc(/C=N/NC(=O)c2nnn(-c3nonc3N)c2CN2CCCCCC2)cc1	59*	24	·	0	20
COc1cccc(-c2sc3ccccc3c2-c2ccc(OCCN(C)C)cc2)c1	37*	3	·	-1	54*
CCN(CC(=O)NC1CCCC1)S(=O)(=O)c1ccc(F)cc1	-2	0	·	1	·
NCCc1c(-c2ccccc2)n(-c2ccccc2)c2ccccc12	38*	4	-9	·	84*
Cn1nc(-c2ccccc2)c(N2CCCCC2)cc1=O	1	-1	2	1	·
O=C(CSc1nnc(C2CC2)n1C1CC1)c1ccc(Br)s1	2	3	·	0	·
CN(C)S(=O)(=O)c1ccc(Cl)c(C(=O)Nc2ccccc2[N+](=O)[O-])c1	-2	-1	22	1	·
CCCCNC1c2ccccc2C(=O)N1Cc1ccccc1 (stereo not given)	0	-2	·	1	·
O=C(Nc1ccc([N+](=O)[O-])cc1)c1nc[nH]c1C(=O)NC1CCCCC1	166*	24	57	47*	172*
Cc1nc(Sc2nnnn2C)c2c3c(sc2n1)CCC3	37*	4	-100	0	9
CCC1CCCCN1C(=O)CCNS(=O)(=O)c1ccc2c(c1)oc(=O)n2C (stereo not given)	-5	2	·	-1	·
Cc1cccc(NC(=O)c2cc3c(=O)n4ccccc4nc3n(CC(C)C)c2=N)c1	99*	6	-6	0	-1
COc1ccc2cc1Oc1ccc(cc1)C[C@H]1c3c(cc(OC)c4c3Oc3c(ccc5c3[C@H](C2)N(C)CC5)O4)CCN1C	68*	19	·	-1	52*
SMILES	XBP1 UPR activ	CHOP UPR activ	CHOP inh	A1 inh	XBP1 UPR conf
CC1=C(C(N)=O)C(c2ccccc2[N+](=O)[O-])n2ncnc2N1 (stereo not given)	5	0	·	0	·
C[C@]12CCC3C(CC[C@H]4CCCC[C@]34C)C1CC[C@@]2(O)CNCCO (stereo not given in full)	33*	4	·	1	2
COCCCN1CN(S(=O)(=O)c2cccs2)c2nc3ccccc3nc21	-1	0	15	1	·
COc1ccccc1NC(CC(=O)c1ccccc1)C(=O)OCC(=O)c1ccc(C)c(C)c1 (stereo not given)	36*	2	3	-1	-2
N#Cc1c(NC(=O)CSc2nc(N)cc(=O)[nH]2)sc2c1CCCCCC2	3	2	·	-1	·
CN(C)C(=O)CCc1ccc2c3c([nH]c2c1)[C@]1(CCc2ccccc2)[C@@H](C(=O)N2CCCCC2)C[C@H](CC(=O)NCc2ccco2)C(=O)N1CC3	33*	40	·	·	2
COC(=O)c1c(C)oc2ccc(N(C(=O)Oc3ccccc3)S(=O)(=O)c3ccc(Cl)c([N+](=O)[O-])c3)cc12	32*	4	83*	0	139*
C#CCOc1ccc(CNC[C@H]2O[C@@H](n3cnc4c(N)ncnc43)[C@H](O)[C@@H]2O)cc1	-1	1	·	0	·
Oc1cc(-c2ccc(N3CCCCC3)nc2)cc2cccnc12	56*	7	·	-9	52*
O=C(COC(=O)CCC1CCCC1)Nc1cccc(S(=O)(=O)N2CCOCC2)c1	2	-2	·	1	·
C=CCOc1ccc(/C=N/N2C(=O)C(CC(=O)Nc3ccc(F)cc3F)SC2=NC)cc1 (stereo not given)	51*	2	70*	-2	81*
COc1ccc(/C(C)=N\Nc2nc(-c3ccccc3)cc(=O)[nH]2)cc1	1	-2	11	0	·
Cc1ccc(NC(=O)c2ccc(F)cc2F)cc1	-3	5	·	-9	·
CCCCN(CC)S(=O)(=O)c1ccc(C(=O)N=c2sc3cc(NC(C)=O)ccc3n2C)cc1	137*	23	47	1	106*
Cc1nn(-c2ccc(F)cc2)c(Cl)c1C(=O)N(C)CC(=O)Nc1cccc(F)c1	-1	0	·	1	·
CCn1c(=O)c(CCC(=O)NCC2CCCO2)c(C)c2c(C)nn(-c3ccc(C)cc3)c21 (stereo not given)	-3	-3	·	-1	·
O=S(=O)(c1ccc(Oc2ccc(Cl)cc2)nc1)N1CCOCC1	3	0	·	0	·
O=C1c2ccccc2C(=O)N1CCCOCc1c[nH]c(=O)[nH]c1=O	32*	-1	-29	0	0
CCOc1ccc(NC(=O)C(Cc2ccccc2)N2C(=O)c3cccc4cccc(c34)C2=O)cc1 (stereo not given)	65*	19	-6	1	69*
Cc1cc(C)c2c(c1)/C(=N/Nc1ccc(S(N)(=O)=O)cc1[N+](=O)[O-])CCC2	76*	16	16	0	50*
